According to ChEMBL document CHEMBL1124818, “Synthesis and cardiac electrophysiological activity of aryl-substituted derivatives of the class III antiarrhythmic agent sematilide. Potential class I/III agents” (J Med Chem, 1990):
Values joined by “and” are separate entries in the source; they are usually repeats but may differ in a detail not shown here. Identical values can stand only once.

Legend:
Canis familiaris [1] = assay: Antiarrhythmic efficacy in vivo against PES model; type: functional; details: Canis lupus familiaris, Heart
Summary of the method: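 Conscious dogs 3-8 days after occlusion/reperfusion infarction (Karagueuzian method); programmed electrical stimulation induced two control arrhythmias before dosing, VF ended by DC countershock and sustained VT by burst pacing. After intravenous drug, reinduction attempted; efficacy counted when SVT/VF not inducible; per-dog effective dose recorded, non-responders to cumulative 10 mg/kg unless noted.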

Canis familiaris [2] = species: Canis familiaris; assay: Duration of action potential was determined in vitro in Canine Purkinje fibers at 0.1 uM concentration.; type: functional, Canis lupus familiaris, Purkinje fiber
Summary of the method: (§1)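 Microelectrode recording in Purkinje fibers; action potential duration at 95% repolarization measured at each test concentration and expressed as percent change from control, mean ± SEM over the stated number of experiments.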

Canis familiaris [3] = species: Canis familiaris; assay: Duration of action potential in vitro against Canine Purkinje fibers; at 10 uM concentration.; type: functional, Canis lupus familiaris, Purkinje fiber; summary of the method: as §1
[4] = Percent change from control value for Vmax at 10 uM of the compound.
Summary of the method: (§2)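 Microelectrode recording in Purkinje fibers; maximal depolarization rate (Vmax) measured at each test concentration, given as percent change from control, mean ± SEM; n per concentration may differ from APD experiments.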

Cavia porcellus [5] = assay: Percent change in the mean time to first Ouabain-induced arrhythmia was determined in Guinea pig at a dose of 3 mg/kg; type: functional
Summary of the method: (§3)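 Anesthetized guinea pigs, tracheal cannulation with room-air respiration, right jugular cannulated; 5 min equilibration, test agent intravenous, then 10 min later ouabain 40 μg/kg iv bolus plus 10 μg/kg/min infusion until arrhythmia. Percent change in mean time to first arrhythmia (n = 4-6) versus vehicle control (n = 3-4).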

Canis familiaris [6] = species: Canis familiaris; assay: Duration of action potential in vitro against Canine Purkinje fibers; at 1 uM concentration; type: functional, Canis lupus familiaris, Purkinje fiber; summary of the method: as §1
Canis familiaris [7] = species: Canis familiaris; assay: Duration of action potential in vitro against Canine Purkinje fibers; at 3 uM concentration; type: functional, Canis lupus familiaris, Purkinje fiber; summary of the method: as §1
[8] = Percent change from control value for Vmax at 1 uM of the compound.; summary of the method: as §2
Canis familiaris [9] = assay: Antiarrhythmic efficacy in vivo against Harris model; type: functional; details: Canis lupus familiaris, Heart
Summary of the method: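 Conscious dogs studied 24 h after two-stage coronary occlusion infarction (Harris method), when ectopy exceeds 75%; test agent given intravenously. Efficacy counted as >30% decrease in ectopy; per-dog effective dose recorded, non-responders given cumulative 10 mg/kg unless otherwise noted.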

[10] = Percent change from control value for Vmax at 3 uM of the compound.; summary of the method: as §2
[11] = Percent change from control value for Vmax at 0.1 uM of the compound.; summary of the method: as §2
[12] = Percent change from control value for Vmax at 30 uM of the compound.; summary of the method: as §2
Cavia porcellus [13] = assay: Percent change in the mean time to first Ouabain-induced arrhythmia was determined in Guinea pig at a dose of 10 mg/kg; type: functional; summary of the method: as §3
Canis familiaris [14] = species: Canis familiaris; assay: Duration of action potential in vitro against Canine Purkinje fibers, at 10 uM concentration.; type: functional, Canis lupus familiaris, Purkinje fiber; summary of the method: as §1
Canis familiaris [15] = species: Canis familiaris; assay: Duration of action potential in vitro against Canine Purkinje fibers, at 30 uM concentration.; type: functional, Canis lupus familiaris, Purkinje fiber; summary of the method: as §1
Canis familiaris [16] = species: Canis familiaris; assay: Duration of action potential was determined in vitro in Canine Purkinje fibers at 1 uM concentration.; type: functional, Canis lupus familiaris, Purkinje fiber; summary of the method: as §1
Canis familiaris [17] = species: Canis familiaris; assay: Duration of action potential was determined in vitro in Canine Purkinje fibers at 30 uM concentration.; type: functional, Canis lupus familiaris, Purkinje fiber; summary of the method: as §1
Canis familiaris [18] = species: Canis familiaris; assay: Duration of action potential was determined in vitro in Canine Purkinje fibers at 10 uM concentration.; type: functional, Canis lupus familiaris, Purkinje fiber; summary of the method: as §1
[19] = Percent change from control value for Vmax at 100 uM of the compound.; summary of the method: as §2
Canis familiaris [20] = species: Canis familiaris; assay: Duration of action potential was determined in vitro in Canine Purkinje fibers at 100 uM concentration.; type: functional, Canis lupus familiaris, Purkinje fiber; summary of the method: as §1
Canis familiaris [21] = species: Canis familiaris; assay: Duration of action potential in vitro against Canine Purkinje fibers; at 100 uM concentration.; type: functional, Canis lupus familiaris, Purkinje fiber; summary of the method: as §1
Canis familiaris [22] = species: Canis familiaris; assay: Duration of action potential in vitro against Canine Purkinje fibers; at 30 uM concentration.; type: functional, Canis lupus familiaris, Purkinje fiber; summary of the method: as §1
Canis familiaris [23] = species: Canis familiaris; assay: Duration of action potential was determined in vitro in Canine Purkinje fibers at 1 uM concentration; type: functional, Canis lupus familiaris, Purkinje fiber; summary of the method: as §1
Canis familiaris [24] = species: Canis familiaris; assay: Duration of action potential was determined in vitro in Canine Purkinje fibers at 10 uM concentration; type: functional, Canis lupus familiaris, Purkinje fiber; summary of the method: as §1
[25] = Percent change from control value for Vmax at 0.1 uM of the compound; summary of the method: as §2
Canis familiaris [26] = species: Canis familiaris; assay: Duration of action potential was determined in vitro in Canine Purkinje fibers at 0.1 uM concentration; type: functional, Canis lupus familiaris, Purkinje fiber; summary of the method: as §1
Canis familiaris [27] = species: Canis familiaris; assay: Duration of action potential was determined in vitro in Canine Purkinje fibers at 30 uM concentration; type: functional, Canis lupus familiaris, Purkinje fiber; summary of the method: as §1
[28] = Percent change from control value for Vmax at 10 uM of the compound; summary of the method: as §2
[29] = Percent change from control value for Vmax at 30 uM of the compound; summary of the method: as §2
[30] = Percent change from control value for Vmax at 1 uM of the compound; summary of the method: as §2
Cavia porcellus [31] = assay: Percent change in the mean time to first Ouabain-induced arrhythmia was determined in Guinea pig at 10 mg/kg dose; type: functional; summary of the method: as §3
Canis familiaris [32] = species: Canis familiaris; assay: Duration of action potential in vitro against Canine Purkinje fibers, at 100 uM concentration.; type: functional, Canis lupus familiaris, Purkinje fiber; summary of the method: as §1
Canis familiaris [33] = species: Canis familiaris; assay: Duration of action potential in vitro against Canine Purkinje fibers, at 3 uM concentration.; type: functional, Canis lupus familiaris, Purkinje fiber; summary of the method: as §1

Row | SMILES | Delta Vmax [4] | Delta Vmax [8] | Delta Vmax [11] | Delta Vmax [12] | ED50 (Canis familiaris [1]) | Delta APD95 (Canis familiaris [2]) | Delta APD95 (Canis familiaris [6]) | Change (Cavia porcellus [13]; dose 10 mg/kg) | Delta APD95 (Canis familiaris [16]) | Delta APD95 (Canis familiaris [17]) | Delta APD95 (Canis familiaris [18]) | further results
1 | O=C(NCC1CCCCN1)c1cc(OCC(F)(F)F)ccc1OCC(F)(F)F (stereo not given) [FLECAINIDE] | -30% | -6% | 2% | – | 1 mg/kg | -3% | -15% | – | – | – | – | Delta APD95 (Canis familiaris [3]): -47%; Change (Cavia porcellus [5]): 51%; Delta APD95 (Canis familiaris [7]): -35%; ED50 (Canis familiaris [9]): 1 mg/kg; Delta Vmax [10]: -11%
2 | CCN(CC)CC(=O)Nc1c(C)cccc1C [LIDOCAINE] | 1% | 2% | – | – | – | – | – | 30% | -7% | – | -25% | –
3 | CCN(CC)CCN(C(=O)c1ccc(NS(C)(=O)=O)cc1)c1ccc(OC)cc1.O=C(O)/C=C/C(=O)O | -3% | -3% | 0% | -8% | – | 8% | – | 15% | 35% | 66% | 82% | –
4 | CCN(CC)C(CNC(=O)c1ccc(NS(C)(=O)=O)cc1)c1ccccc1 (stereo not given) | -12% | -4% | -4% | -15% | – | 11% | 40% | -13% | – | – | – | Delta APD95 (Canis familiaris [14]): 46%; Delta APD95 (Canis familiaris [15]): 52%
5 | CCN(CC)CC(NC(=O)c1ccc(NS(C)(=O)=O)cc1)c1ccccc1.Cl (stereo not given) | -13% | -2% | 6% | -34% | – | 4% | 21% | 61% | – | – | – | Delta APD95 (Canis familiaris [3]): -2%; Delta Vmax [19]: -76%; Delta APD95 (Canis familiaris [21]): -20%; Delta APD95 (Canis familiaris [22]): -12%
6 | CCN(CC)CCN(C(=O)c1ccc(NS(C)(=O)=O)cc1)c1c(C(C)C)cccc1C(C)C.Cl | -11% | 1% | – | – | 1 mg/kg | – | – | – | 21% | – | 22% | Change (Cavia porcellus [5]): 22%; ED50 (Canis familiaris [9]): 10 mg/kg
7 | CCN(CC)CCN(C(=O)c1ccc(NS(C)(=O)=O)cc1)c1ccc(NS(C)(=O)=O)cc1 | – | – | – | – | – | – | – | 22% | – | – | – | Delta APD95 (Canis familiaris [23]): 10%; Delta APD95 (Canis familiaris [24]): 30%; Delta Vmax [25]: -4%; Delta APD95 (Canis familiaris [26]): 7%; Delta APD95 (Canis familiaris [27]): 40%; Delta Vmax [28]: -3%; Delta Vmax [29]: -6%; Delta Vmax [30]: -2%
8 | C=C[C@H]1CN2CC[C@H]1C[C@@H]2[C@@H](O)c1ccnc2ccc(OC)cc12 [QUINIDINE] | – | -1% | 0% | -23% | 1 mg/kg | 2% | – | – | 4% | -17% | -4% | Delta APD95 (Canis familiaris [20]): -14%; ED50 (Canis familiaris [9]): 10 mg/kg; Change (Cavia porcellus [31]): 28%
9 | CCN(CC)CCNC(=O)c1ccc(NS(C)(=O)=O)cc1 [SEMATILIDE] | 0% | 0% | 2% | – | 1 mg/kg | 0% | 6% | – | – | – | – | Delta Vmax [19]: 0%; Delta APD95 (Canis familiaris [32]): 66%; Delta APD95 (Canis familiaris [14]): 33%; Delta APD95 (Canis familiaris [15]): 51%; Delta APD95 (Canis familiaris [33]): 14%

More lines, main results first:

Row | Delta Vmax [4] | Delta Vmax [8] | Delta Vmax [11] | Delta Vmax [12] | SMILES | ED50 (Canis familiaris [1]) | Delta APD95 (Canis familiaris [2]) | Delta APD95 (Canis familiaris [6]) | Change (Cavia porcellus [13]; dose 10 mg/kg) | Delta APD95 (Canis familiaris [16]) | Delta APD95 (Canis familiaris [17]) | Delta APD95 (Canis familiaris [18]) | further results
10 | -4% | -2% | 1% | -7% | CCN(CC)C(CNC(=O)c1ccc(NS(C)(=O)=O)cc1)c1cccc2ccccc12 (stereo not given) | – | 4% | 29% | 0% | – | – | – | Delta APD95 (Canis familiaris [14]): 34%; Delta APD95 (Canis familiaris [15]): 29%
11 | -8% | 2% | 3% | -20% | CCN(CC)CCN(C(=O)c1ccc(NS(C)(=O)=O)cc1)c1ccc(Cl)cc1 | – | 9% | – | 18% | 34% | 60% | 64% | –
12 | -3% | -2% | -4% | -6% | CCN(CC)CCN(C(=O)c1ccc(NS(C)(=O)=O)cc1)c1c(C)cccc1C.Cl | – | 7% | – | -8% | 10% | 40% | 30% | –
13 | -12% | -3% | -4% | -20% | CCN(CC)CCN(C(=O)c1ccc(NS(C)(=O)=O)cc1)c1ccccc1.Cl | – | 4% | – | -9% | 18% | 38% | 52% | Delta Vmax [19]: -39%; Delta APD95 (Canis familiaris [20]): 45%
14 | – | -20% | -3% | – | CCN(CC)CC(NC(=O)c1ccc(NS(C)(=O)=O)cc1)c1cccc2ccccc12 (stereo not given) | 1 mg/kg | 14% | 10% | – | – | – | – | Change (Cavia porcellus [13]; dose 3 mg/kg, in the assay text read “3 mg/kg” for “10 mg/kg”): 70%; Delta APD95 (Canis familiaris [14]): -14%; ED50 (Canis familiaris [9]): 2 mg/kg
15 | -13% | -5% | 2% | -16% | CCN(CC)CCN(C(=O)c1ccc(NS(C)(=O)=O)cc1)c1cccc2ccccc12.Cl | 1 mg/kg | 10% | 51% | -25% | – | – | – | Delta APD95 (Canis familiaris [3]): 64% and 37%; Delta Vmax [19]: -42%; Change (Cavia porcellus [5]): 8%; Delta APD95 (Canis familiaris [21]): 26%
16 | 4% | 8% | 5% | -6% | CCc1ccc(N(CCN(CC)CC)C(=O)c2ccc(NS(C)(=O)=O)cc2)cc1.Cl | – | 12% | – | 20% | 51% | 62% | 70% | –
